According to ChEMBL document CHEMBL4145468, “Synthesis and biological evaluation of new steroidal pyridines as potential anti-prostate cancer agents” (Eur J Med Chem, 2018):
pIC50: −log10 of the molar value.

Columns and labels:
ECa-109 cell line = assay: Antiproliferative activity against human EC109 cells after 72 hrs by MTT assay; format: functional, cell-based; conditions: ECa-109, 72 h
Procedure, shortened: (§1)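 Exponentially growing cells, 4×10^3/well, attached 24 h, then medium replaced with fresh medium holding graded compound concentrations for 72 h. MTT (5 mg/mL stock) added for 4 h, formazan dissolved in DMSO, absorbance at 570 nm; IC50 calculated from dose-response data.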

PC-3 = assay: Antiproliferative activity against human PC3 cells after 72 hrs by MTT assay; format: functional, cell-based; conditions: PC-3, 72 h; procedure, shortened: as §1
MGC-803 = assay: Antiproliferative activity against human MGC803 cells after 72 hrs by MTT assay; format: functional, cell-based; conditions: MGC-803, 72 h; procedure, shortened: as §1
GES1 = assay: Antiproliferative activity against human GES-1 cells after 72 hrs by MTT assay; format: cell-based; conditions: GES1, 72 h; procedure, shortened: as §1
LNCaP = assay: Antiproliferative activity against human LNCAP cells after 72 hrs by MTT assay; format: functional, cell-based; procedure, shortened: as §1

pIC50 (PC-3)	pIC50 (MGC-803)	pIC50 (LNCaP)	Structure (SMILES)	pIC50 (ECa-109 cell line)	pIC50 (GES1)
4.86	< 4.49	–	CCOc1nc([C@H]2CC[C@H]3[C@@H]4CC=C5C[C@@H](O)CC[C@]5(C)[C@H]4CC[C@]23C)cc(-c2ccc(Br)cc2)c1C#N	< 4.49	< 4.49
< 4.49	< 4.49	–	CCOc1nc([C@H]2CC[C@H]3[C@@H]4CC=C5C[C@@H](O)CC[C@]5(C)[C@H]4CC[C@]23C)cc(-c2ccc(C)cc2)c1C#N	< 4.49	< 4.49
5.16	4.63	–	CCOc1nc([C@H]2CC[C@H]3[C@@H]4CC=C5C[C@@H](O)CC[C@]5(C)[C@H]4CC[C@]23C)cc(-c2cccs2)c1C#N	5.01	< 4.49
4.98	< 4.49	–	CCOc1nc([C@H]2CC[C@H]3[C@@H]4CC=C5C[C@@H](O)CC[C@]5(C)[C@H]4CC[C@]23C)cc(-c2ccc(Cl)cc2)c1C#N	< 4.49	< 4.49
< 4.49	< 4.49	–	CCOc1nc([C@H]2CC[C@H]3[C@@H]4CC=C5C[C@@H](O)CC[C@]5(C)[C@H]4CC[C@]23C)cc(-c2ccc(F)cc2)c1C#N	< 4.49	< 4.49
5.23	4.83	5.29	CCOc1nc([C@H]2CC[C@H]3[C@@H]4CC=C5C[C@@H](O)CC[C@]5(C)[C@H]4CC[C@]23C)cc(-c2cccnc2)c1C#N	5.55	< 4.49
5.03	4.55	–	CCOc1nc([C@H]2CC[C@H]3[C@@H]4CC=C5C[C@@H](O)CC[C@]5(C)[C@H]4CC[C@]23C)cc(-c2cccc(Br)c2)c1C#N	< 4.49	4.66
5.36	4.80	–	CCOc1nc([C@H]2CC[C@H]3[C@@H]4CC=C5C[C@@H](O)CC[C@]5(C)[C@H]4CC[C@]23C)cc(-c2ccccc2)c1C#N	4.88	5.11
5.16	4.91	–	CCOc1nc([C@H]2CC[C@H]3[C@@H]4CC=C5C[C@@H](O)CC[C@]5(C)[C@H]4CC[C@]23C)cc(-c2cc(F)cc(F)c2)c1C#N	4.70	< 4.49
4.91	4.65	–	CCOc1nc([C@H]2CC[C@H]3[C@@H]4CC=C5C[C@@H](O)CC[C@]5(C)[C@H]4CC[C@]23C)cc(-c2ccsc2)c1C#N	4.98	4.52

Second part, the molecule before the results:

Structure (SMILES)	pIC50 (PC-3)	pIC50 (MGC-803)	pIC50 (LNCaP)	pIC50 (ECa-109 cell line)	pIC50 (GES1)
CCOc1cc(-c2cccs2)cc([C@H]2CC[C@H]3[C@@H]4CC=C5C[C@@H](O)CC[C@]5(C)[C@H]4CC[C@]23C)n1	4.82	< 4.49	–	4.76	< 4.49
CCOc1cc(-c2ccc(F)cc2)cc([C@H]2CC[C@H]3[C@@H]4CC=C5C[C@@H](O)CC[C@]5(C)[C@H]4CC[C@]23C)n1	< 4.49	< 4.49	–	< 4.49	< 4.49
C[C@]12CC[C@H](O)CC1=CC[C@@H]1[C@@H]2CC[C@]2(C)C(c3cccnc3)=CC[C@@H]12 [ABIRATERONE]	5.23	5.11	5.48	< 4.49	4.88
CCOc1cc(-c2ccncc2)cc([C@H]2CC[C@H]3[C@@H]4CC=C5C[C@@H](O)CC[C@]5(C)[C@H]4CC[C@]23C)n1	5.20	5.35	–	4.78	4.80
CCOc1cc(-c2ccc(S(C)(=O)=O)cc2)cc([C@H]2CC[C@H]3[C@@H]4CC=C5C[C@@H](O)CC[C@]5(C)[C@H]4CC[C@]23C)n1	< 4.49	< 4.49	–	4.50	< 4.49
CCOc1cc(-c2ccc(Cl)cc2)cc([C@H]2CC[C@H]3[C@@H]4CC=C5C[C@@H](O)CC[C@]5(C)[C@H]4CC[C@]23C)n1	< 4.49	4.72	–	< 4.49	< 4.49
CCOc1cc(-c2ccc(C)cc2)cc([C@H]2CC[C@H]3[C@@H]4CC=C5C[C@@H](O)CC[C@]5(C)[C@H]4CC[C@]23C)n1	< 4.49	< 4.49	–	< 4.49	< 4.49
CCOc1nc([C@H]2CC[C@H]3[C@@H]4CC=C5C[C@@H](O)CC[C@]5(C)[C@H]4CC[C@]23C)cc(-c2cccc([N+](=O)[O-])c2)c1C#N	5.11	4.88	–	4.56	< 4.49
CCOc1cc(-c2cccnc2)cc([C@H]2CC[C@H]3[C@@H]4CC=C5C[C@@H](OC(C)=O)CC[C@]5(C)[C@H]4CC[C@]23C)n1	5.16	< 4.49	4.55	< 4.49	< 4.49
CCOc1cc(-c2cccc(Br)c2)cc([C@H]2CC[C@H]3[C@@H]4CC=C5C[C@@H](O)CC[C@]5(C)[C@H]4CC[C@]23C)n1	4.66	< 4.49	–	< 4.49	< 4.49
CCOc1cc(-c2ncccc2Br)cc([C@H]2CC[C@H]3[C@@H]4CC=C5C[C@@H](O)CC[C@]5(C)[C@H]4CC[C@]23C)n1	4.87	4.59	–	< 4.49	< 4.49
CCOc1cc(-c2ccco2)cc([C@H]2CC[C@H]3[C@@H]4CC=C5C[C@@H](O)CC[C@]5(C)[C@H]4CC[C@]23C)n1	4.97	4.58	–	4.58	< 4.49
CCOc1cc(-c2ccccc2)cc([C@H]2CC[C@H]3[C@@H]4CC=C5C[C@@H](O)CC[C@]5(C)[C@H]4CC[C@]23C)n1	4.51	< 4.49	–	< 4.49	< 4.49
CCOc1cc(-c2cc(F)cc(F)c2)cc([C@H]2CC[C@H]3[C@@H]4CC=C5C[C@@H](O)CC[C@]5(C)[C@H]4CC[C@]23C)n1	4.78	< 4.49	–	< 4.49	< 4.49
CCOc1cc(-c2ccc(C#N)cc2)cc([C@H]2CC[C@H]3[C@@H]4CC=C5C[C@@H](O)CC[C@]5(C)[C@H]4CC[C@]23C)n1	4.61	4.63	–	< 4.49	< 4.49
CCOc1cc(-c2ccc(Br)cc2)cc([C@H]2CC[C@H]3[C@@H]4CC=C5C[C@@H](O)CC[C@]5(C)[C@H]4CC[C@]23C)n1	< 4.49	< 4.49	–	< 4.49	< 4.49
CCOc1nc([C@H]2CC[C@H]3[C@@H]4CC=C5C[C@@H](O)CC[C@]5(C)[C@H]4CC[C@]23C)cc(-c2ccc(S(C)(=O)=O)cc2)c1C#N	< 4.49	< 4.49	–	< 4.49	< 4.49
